SMILES strings stand for the structures.

For one assay, the target named is Lacticaseibacillus casei. Nature of the assay: Inhibition of dTMP synthetase in the absence of CH2-H4 folate Lactobacillus casei. In kind it is functional.
Assay [1] deals with S49. Nature of the assay: Reduction of deoxy-Thymidinetriphosphate pool after 1 hour incubation in S-49 cells(2 X 10e 5) at a concentration of 16.5 uM. In kind it is functional, Mus musculus. The essentials:
(§1)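 Mouse lymphoma S-49 suspension cultures at 2 × 10^5 cells/mL in DMEM with 10% heat-inactivated horse serum, 37 °C, exposed to 16.5 μM drug; dATP, dCTP, dGTP, dTTP pool sizes measured at 1 h (dTTP also 4 h), expressed as percent of original value.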

Assay [2] relates to Thymidylate synthase (Lactobacillus casei). In words: Rate constant for the inactivation of DTMP synthetase in the presence of cofactor CH2-H4 folate.
The subject of assay [3] is S49. Nature of the assay: The growth inhibition of thymidine kinase deficient S-49 cells. In kind it is functional, cell-based. To be noted: Mus musculus. The method in brief:
(§2)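 S-49 or thymidine kinase-deficient S-49/TK⁻ cells in 1 mL DMEM with 10% heat-inactivated horse serum plus inhibitor, 37 °C, 10% CO2, 72 h; cell density counted daily by Coulter counter; EC50 = concentration halving growth rate relative to untreated controls.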

Assay [4] relates to S49. In words: Reduction of deoxy-Cytidinetriphosphate pool after 1 hour incubation in S-49 cells(2 X 10e 5) at a concentration of 16.5 uM. In kind it is functional, Mus musculus. The essentials:
as §1

The subject of assay [5] is S49. Nature of the assay: Reduction of deoxy-Adenosinetriphosphate pool after 1 hour incubation in S-49 cells(2 X 10e 5) at a concentration of 16.5 uM. In kind it is functional, Mus musculus. The method in brief: as §1
Assay [6] concerns S49. Nature of the assay: Reduction of deoxy-Thymidinetriphosphate pool after 4 hour incubation in S-49 cells(2 X 10e 5) at a concentration of 16.5 uM. In kind it is functional, Mus musculus. The essentials:
as §1

The subject of assay [7] is S49. In words: The growth inhibition of S-49 mouse lymphoma cells. In kind it is functional, cell-based. The essentials: as §2
The test system of assay [8] is S49. Nature of the assay: Reduction of deoxy-[…] pool after 1 hour incubation in S-49 cells(2 X 10e 5) at a concentration of 16.5 uM. In kind it is functional, Mus musculus. The method in brief:
as §1

The subject of a further assay is P815. In words: The growth inhibition of P815 cell line. In kind it is functional, cell-based. Particulars: Mus musculus.
Another assay relates to L5178Y. In words: The growth inhibition of L5178Y cell line. In kind it is functional, cell-based. To be noted: Mus musculus.

On Lacticaseibacillus casei, `O=c1[nH]c(=O)n([C@H]2C[C@H](O)[C@@H](COP(=O)(O)O)O2)cc1Cl` registered a Ki of 0.19 µM.

Compound `O=c1ccn([C@H]2C[C@H](O)[C@@H](COP(=O)(O)O)O2)c(=O)[nH]1` [DEOXYURIDINE MONOPHOSPHATE] displayed a Ki at Lacticaseibacillus casei of 2.3 µM.

`O=c1[nH]c(=O)n([C@H]2O[C@@H](CO)[C@H](O)[C@H]2F)cc1F`: the Decrease was 80% with S49 [1], 90% in the assay on S49 [5], 40% in the assay with S49 [6] and < 20% in the assay with S49 [8]. Moreover, in assay [2], the Rate constant was 2.4 min⁻¹. The EC50 in the assay on S49 [3] came out at 400 µM; with S49 [7] it was 3.3 µM; in the assay with P815 it was 2.6 µM; with L5178Y, 3.8 µM. The Increase in the assay on S49 [4] is given as 172%.

With `O=c1[nH]c(=O)n([C@@H]2O[C@H](COP(=O)(O)O)[C@@H](O)[C@@H]2F)cc1F`, on Lacticaseibacillus casei, the affinity corresponds to a Ki of 3.3 µM.
